Published values pooled from the literature.
Lines come from different studies, so protocols differ.
Target: MAP kinase-activated protein kinase 5 (MAPKAPK5, Homo sapiens, UniProt Q8IW41)
Residues used in one study (Q8IW41 1-473): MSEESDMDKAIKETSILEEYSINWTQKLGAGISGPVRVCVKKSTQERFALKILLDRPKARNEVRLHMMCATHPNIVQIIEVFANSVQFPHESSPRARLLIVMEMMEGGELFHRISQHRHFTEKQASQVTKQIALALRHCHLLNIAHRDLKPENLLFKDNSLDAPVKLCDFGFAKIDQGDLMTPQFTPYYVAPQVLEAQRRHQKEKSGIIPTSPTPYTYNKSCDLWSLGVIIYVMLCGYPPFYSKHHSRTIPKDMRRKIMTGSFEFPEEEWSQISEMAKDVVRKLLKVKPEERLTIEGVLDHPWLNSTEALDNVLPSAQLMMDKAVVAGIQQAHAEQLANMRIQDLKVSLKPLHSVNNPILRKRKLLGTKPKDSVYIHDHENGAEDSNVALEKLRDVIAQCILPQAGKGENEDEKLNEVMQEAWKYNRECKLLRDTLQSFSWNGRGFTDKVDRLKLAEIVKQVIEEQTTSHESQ

Compound	effect on	technique	tested at	remaining binding
CN(C)CC#Cc1ccc(OCCCc2sc(N3CCc4cccc(C(=O)Nc5nc6ccccc6s5)c4C3)nc2C(=O)O)c(F)c1	cell-free assay	competition with immobilised ligand	1 µM	99%
CNC(=O)[C@@H]1CC[C@@H](n2c(-c3ccc4cnccc4c3)nc3ccc(C(=O)NCc4cccc(C(N)=O)c4)cc32)C1	binding	competition with immobilised ligand	1 µM	100%
FC(F)(F)Oc1cccc(-c2cnc3ccc(-c4ccncc4)nn23)c1	cell-free assay	competition with immobilised ligand	5 µM	71%
CSc1cccnc1N1CCN(Cc2nc3ccccc3[nH]2)CC1	cell-free assay	competition with immobilised ligand	1 µM	84%
Nc1ncc2c(n1)-c1c([nH]c3ccc(C#CC4CC4)cc13)CCCC2	binding	competition with immobilised ligand	1 µM	97%
Cn1cc(Cl)c2c(Oc3c(F)cc(Nc4cc(Cl)nc(N)n4)cc3F)ccnc21	cell-free assay	competition with immobilised ligand	0.1 µM	100%
O=C(NCCCN1CCOCC1)c1ccc(Nc2nccc(-c3cc4ccccc4s3)n2)cc1	binding	competition with immobilised ligand	1 µM	82%
CN(c1nccc(-c2cnn3ncccc23)n1)C1CC1	binding		1 µM	99%
C[C@H](c1cccc(C#N)c1)n1cc(Cl)cc(C(N)=O)c1=N	cell-free assay	competition with immobilised ligand	1 µM	84%
O=C(c1ccc(Nc2nccc(-c3cc4ccccc4s3)n2)cc1)N1CCC(N2CCCC2)CC1	binding	competition with immobilised ligand	1 µM	96%
C[C@H](c1ccnc(Nc2nc3ccc(-c4cc(N(C)C)ncn4)cc3[nH]2)c1)N1CCN(C(=O)CC(F)(F)F)CC1	cell-free assay	competition with immobilised ligand	0.1 µM	86%
CC1CCCN1c1nccc(-c2cnn3ncccc23)n1 (stereo not shown)	binding		1 µM	100%
O=C(NCC1CCOCC1)c1n[nH]cc1NC(=O)c1c(F)cccc1F	binding	competition with immobilised ligand	1 µM	72%
Cc1cnn2ncc(-c3ccnc(N(C)C)n3)c2c1	binding		1 µM	77%
C=CC(=O)N1CCC(C(=O)NCC(=O)N2CCN(c3nc(-c4cnc(N)nc4C(F)F)nc(N4CCOCC4)n3)CC2)CC1	binding	competition with immobilised ligand	1 µM	92%
C[C@@H]1CCN(c2nccc(-c3cnn4ncccc34)n2)C1	binding		1 µM	69%
O=S(=O)(NC1CCC(c2cc(F)ccc2F)(S(=O)(=O)c2ccc(Cl)cc2)CC1)C(F)(F)F (stereo not shown)	cell-free assay	competition with immobilised ligand	1 µM	93%
CN(CCCC(F)(F)F)c1nccc(-c2cnn3ncccc23)n1	binding		1 µM	100%
c1cncc(-c2cccc(Nc3nccc(NC4CCCCC4)n3)c2)c1	binding	competition with immobilised ligand	10 µM	100%
